Assays:
Conditions in all cases: stereoisomer not certain
O10Q1 Q10R E12D = system: O10Q1 Q10R E12D
Summary of the method: (§1)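 Values were gathered from published papers (main text and supplementary material), with extra details requested from the original authors when needed, and checked for typos and inconsistencies. Each receptor–molecule pair is called responsive (active) if the original authors judged the measured signal statistically different from baseline, and non-responsive (inactive) otherwise. Assay methods varied by source, often transient mammalian cell-line luciferase assays. Recorded details include cell line, G-protein, co-transfected protein and tags.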

O10R2 I170L = system: O10R2 I170L
Sequence of O10R2 I170L (as listed by the source, stated change not applied): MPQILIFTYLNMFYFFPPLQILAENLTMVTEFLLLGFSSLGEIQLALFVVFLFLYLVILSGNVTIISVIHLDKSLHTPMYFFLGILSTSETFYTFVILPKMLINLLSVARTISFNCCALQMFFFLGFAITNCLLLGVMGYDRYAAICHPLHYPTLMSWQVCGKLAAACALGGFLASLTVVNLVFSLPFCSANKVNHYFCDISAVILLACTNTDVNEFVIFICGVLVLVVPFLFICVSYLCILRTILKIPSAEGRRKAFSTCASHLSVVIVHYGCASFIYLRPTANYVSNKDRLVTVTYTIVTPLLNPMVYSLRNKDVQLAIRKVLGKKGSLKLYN
Summary of the method: as §1

O10T2 I137M = system: O10T2 I137M
Sequence of O10T2 I137M (as listed by the source, stated change not applied): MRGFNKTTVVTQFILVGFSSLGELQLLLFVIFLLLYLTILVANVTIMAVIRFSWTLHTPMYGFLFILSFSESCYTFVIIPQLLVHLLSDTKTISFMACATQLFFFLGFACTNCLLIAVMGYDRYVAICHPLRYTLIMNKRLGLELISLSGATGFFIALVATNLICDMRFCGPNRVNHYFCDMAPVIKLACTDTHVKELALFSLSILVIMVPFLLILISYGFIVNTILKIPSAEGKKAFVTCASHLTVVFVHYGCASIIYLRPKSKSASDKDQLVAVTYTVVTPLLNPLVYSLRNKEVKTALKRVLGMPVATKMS
Summary of the method: as §1

O10V1 Q123R = system: O10V1 Q123R
Sequence of O10V1 Q123R (as listed by the source, stated change not applied): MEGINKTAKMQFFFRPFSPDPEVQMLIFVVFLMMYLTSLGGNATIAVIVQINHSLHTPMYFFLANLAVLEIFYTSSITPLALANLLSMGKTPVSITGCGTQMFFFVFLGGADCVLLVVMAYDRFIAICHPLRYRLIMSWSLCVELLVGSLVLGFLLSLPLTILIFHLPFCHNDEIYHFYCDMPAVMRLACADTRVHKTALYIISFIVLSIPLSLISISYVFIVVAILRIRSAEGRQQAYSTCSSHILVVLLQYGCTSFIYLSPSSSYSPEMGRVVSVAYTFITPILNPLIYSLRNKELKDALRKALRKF
Summary of the method: as §1

O10X1 N4T R181S = system: O10X1 N4T R181S
Summary of the method: as §1

O11G2 F3I I99N V116I = system: O11G2 F3I I99N V116I
Summary of the method: as §1

O11H1 M240V = system: O11H1 M240V
Sequence of O11H1 M240V (as listed by the source, stated change not applied): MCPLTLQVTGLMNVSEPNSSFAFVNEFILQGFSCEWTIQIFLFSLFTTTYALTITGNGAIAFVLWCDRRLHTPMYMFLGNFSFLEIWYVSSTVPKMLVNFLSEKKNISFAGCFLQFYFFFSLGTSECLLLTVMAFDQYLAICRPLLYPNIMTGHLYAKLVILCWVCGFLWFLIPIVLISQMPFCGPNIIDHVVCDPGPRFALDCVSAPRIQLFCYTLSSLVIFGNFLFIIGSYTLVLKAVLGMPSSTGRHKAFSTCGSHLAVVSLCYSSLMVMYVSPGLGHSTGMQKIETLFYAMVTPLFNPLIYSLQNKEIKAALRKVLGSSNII
Summary of the method: as §1

O11H6 I107T = system: O11H6 I107T
Sequence of O11H6 I107T (as listed by the source, stated change not applied): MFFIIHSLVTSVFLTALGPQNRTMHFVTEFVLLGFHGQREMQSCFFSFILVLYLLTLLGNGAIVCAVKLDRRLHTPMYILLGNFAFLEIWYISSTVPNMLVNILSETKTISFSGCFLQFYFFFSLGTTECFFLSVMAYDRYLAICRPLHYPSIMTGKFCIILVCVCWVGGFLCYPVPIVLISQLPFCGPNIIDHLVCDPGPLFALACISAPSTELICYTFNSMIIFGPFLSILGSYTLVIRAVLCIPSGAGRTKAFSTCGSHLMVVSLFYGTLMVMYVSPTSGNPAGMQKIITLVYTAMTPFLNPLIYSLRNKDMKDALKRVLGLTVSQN
Summary of the method: as §1

O11HC C156Y V240M = system: O11HC C156Y V240M
Summary of the method: as §1

O12D2 S104F = system: O12D2 S104F
Sequence of O12D2 S104F (as listed by the source, stated change not applied): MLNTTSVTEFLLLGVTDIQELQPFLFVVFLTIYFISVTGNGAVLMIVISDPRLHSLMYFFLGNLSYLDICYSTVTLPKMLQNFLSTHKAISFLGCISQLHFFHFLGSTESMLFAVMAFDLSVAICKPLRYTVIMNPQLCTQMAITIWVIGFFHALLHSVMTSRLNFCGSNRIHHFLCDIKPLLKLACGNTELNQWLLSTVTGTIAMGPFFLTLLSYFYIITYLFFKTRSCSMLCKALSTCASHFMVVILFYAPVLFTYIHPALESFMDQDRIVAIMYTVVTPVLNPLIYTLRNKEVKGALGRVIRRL
Summary of the method: as §1

O13C2 H6Q = system: O13C2 H6Q
Sequence of O13C2 H6Q (as listed by the source): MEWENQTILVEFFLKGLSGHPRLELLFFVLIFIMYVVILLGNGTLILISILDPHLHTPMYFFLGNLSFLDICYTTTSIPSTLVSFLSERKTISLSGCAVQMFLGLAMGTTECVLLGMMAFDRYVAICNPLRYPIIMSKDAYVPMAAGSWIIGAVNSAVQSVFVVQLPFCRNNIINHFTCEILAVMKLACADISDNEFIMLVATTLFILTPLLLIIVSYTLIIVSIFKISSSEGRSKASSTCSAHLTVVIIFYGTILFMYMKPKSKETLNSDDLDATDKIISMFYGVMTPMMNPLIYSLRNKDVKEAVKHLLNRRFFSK
Summary of the method: as §1

O13C8 A19D = system: O13C8 A19D
Sequence of O13C8 A19D (as listed by the source, stated change not applied): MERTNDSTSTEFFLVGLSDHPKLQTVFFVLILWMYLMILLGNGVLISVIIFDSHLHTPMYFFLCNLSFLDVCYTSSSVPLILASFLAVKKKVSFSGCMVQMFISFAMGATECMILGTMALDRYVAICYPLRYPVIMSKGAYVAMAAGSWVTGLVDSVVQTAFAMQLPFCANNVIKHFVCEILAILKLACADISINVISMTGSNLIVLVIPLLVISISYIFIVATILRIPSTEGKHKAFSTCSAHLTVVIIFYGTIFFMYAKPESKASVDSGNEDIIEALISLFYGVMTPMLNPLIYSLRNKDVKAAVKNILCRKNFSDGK
Summary of the method: as §1

O13C9 H17L V19G L23H = system: O13C9 H17L V19G L23H
Summary of the method: as §1

O13C9 Q6H = system: O13C9 Q6H
Sequence of O13C9 Q6H (as listed by the source): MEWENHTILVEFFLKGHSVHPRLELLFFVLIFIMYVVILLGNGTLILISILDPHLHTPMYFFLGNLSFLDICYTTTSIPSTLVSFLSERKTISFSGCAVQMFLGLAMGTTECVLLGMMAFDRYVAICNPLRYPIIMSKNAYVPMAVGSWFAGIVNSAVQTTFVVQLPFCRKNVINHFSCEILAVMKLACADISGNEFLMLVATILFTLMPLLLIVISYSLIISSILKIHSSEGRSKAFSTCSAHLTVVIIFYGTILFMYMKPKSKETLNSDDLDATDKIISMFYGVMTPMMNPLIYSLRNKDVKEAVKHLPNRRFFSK
Summary of the method: as §1

O13F1 F18S T254M = system: O13F1 F18S T254M
Summary of the method: as §1

O13F1 F18S = system: O13F1 F18S
Sequence of O13F1 F18S (as listed by the source, stated change not applied): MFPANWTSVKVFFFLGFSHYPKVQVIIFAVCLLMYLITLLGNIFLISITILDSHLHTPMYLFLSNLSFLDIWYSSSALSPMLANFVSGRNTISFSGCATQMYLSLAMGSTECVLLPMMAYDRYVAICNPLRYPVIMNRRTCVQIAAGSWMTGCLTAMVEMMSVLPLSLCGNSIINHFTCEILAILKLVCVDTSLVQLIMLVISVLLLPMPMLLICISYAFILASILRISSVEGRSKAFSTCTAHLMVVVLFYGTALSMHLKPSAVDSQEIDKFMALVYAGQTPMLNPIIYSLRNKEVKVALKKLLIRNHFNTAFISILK
Summary of the method: as §1

O13G1 K46I M146L = system: O13G1 K46I M146L
Summary of the method: as §1

O13G1 = system: O13G1
Sequence of O13G1 (as listed by the source): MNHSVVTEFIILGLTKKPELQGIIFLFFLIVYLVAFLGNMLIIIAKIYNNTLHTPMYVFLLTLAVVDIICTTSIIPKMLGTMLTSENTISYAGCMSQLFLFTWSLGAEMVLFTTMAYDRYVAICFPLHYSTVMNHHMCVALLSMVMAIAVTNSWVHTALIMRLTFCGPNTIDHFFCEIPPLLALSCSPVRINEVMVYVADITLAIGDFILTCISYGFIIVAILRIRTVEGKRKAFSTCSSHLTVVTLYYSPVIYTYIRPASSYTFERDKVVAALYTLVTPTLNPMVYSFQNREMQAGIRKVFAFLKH
Summary of the method: as §1

O13H1 Y266S = system: O13H1 Y266S
Sequence of O13H1 Y266S (as listed by the source, stated change not applied): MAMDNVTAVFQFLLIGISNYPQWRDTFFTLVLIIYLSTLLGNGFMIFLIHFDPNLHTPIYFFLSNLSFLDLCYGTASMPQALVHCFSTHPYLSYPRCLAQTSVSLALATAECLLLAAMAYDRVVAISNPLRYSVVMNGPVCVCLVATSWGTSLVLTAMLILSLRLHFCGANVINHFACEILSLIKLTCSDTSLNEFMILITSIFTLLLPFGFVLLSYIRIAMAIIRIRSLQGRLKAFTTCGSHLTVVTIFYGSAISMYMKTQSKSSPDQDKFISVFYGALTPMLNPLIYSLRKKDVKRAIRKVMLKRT
Summary of the method: as §1

O13J1 = system: O13J1
Sequence of O13J1 (as listed by the source): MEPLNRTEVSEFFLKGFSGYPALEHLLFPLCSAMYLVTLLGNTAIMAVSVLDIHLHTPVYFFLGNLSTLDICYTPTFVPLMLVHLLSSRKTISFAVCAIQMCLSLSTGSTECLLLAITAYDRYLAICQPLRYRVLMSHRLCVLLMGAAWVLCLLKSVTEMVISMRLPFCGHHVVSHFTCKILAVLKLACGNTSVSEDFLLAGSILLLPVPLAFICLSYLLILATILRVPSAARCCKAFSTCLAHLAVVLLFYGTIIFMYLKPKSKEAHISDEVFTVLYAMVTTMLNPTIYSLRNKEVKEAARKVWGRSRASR
Summary of the method: as §1

Measured: odorant receptor agonist call

C=CCOC(=O)Cc1ccccc1
inactive: all assays above
